The source of these data is ChEMBL document CHEMBL1132356, “Structural modification of Fas C-terminal tripeptide and its effects on the inhibitory activity of Fas/FAP-1 binding” (J Med Chem, 1999).

The nature of assay [1]: Compound (50 mM) was tested in vitro for inhibitory potency against Fas-associated phosphatase-1 binding from HFAP-10cDNA subcloned into the bluescript vector pSK-II(Stratagene). The gist of the method: (§1)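 ³⁵S-labeled protein incubated 16 h at 4 °C with peptide and GST-Fas immobilized on beads, in pH 8.0 Tris/NaCl buffer with DTT, EDTA, 1.1% NP-40 and protease inhibitors. After four washes, bead-bound radioactivity was counted by scintillation. Specific binding is Fas binding minus FasΔ15 binding. % inhibition = 100 − (specific binding with peptide / without peptide × 100).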

Assay [2] is described as follows: Compound (30 mM) was tested in vitro for inhibitory potency against Fas-associated phosphatase-1 binding from HFAP-10cDNA subcloned into the bluescript vector pSK-II(Stratagene). To be noted: in the assay text read “30 µM” for “30 mM”. The gist of the method: as §1
Assay [3] addresses Tyrosine-protein phosphatase non-receptor type 13 (Homo sapiens) (UniProt Q12923). The assay is described as follows: In vitro inhibition of Fas-associated phosphatase-1 binding from HFAP-10cDNA subcloned into bluescript vector. Also noted: concentration or dose not given beside the values. To be noted: concentration not given here. The gist of the method: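 35S-labeled FAP-1 incubated 16 h at 4 °C with peptide and GST-Fas fusion protein on glutathione beads in 150 mM NaCl, 50 mM Tris pH 8.0, 5 mM DTT, 2 mM EDTA, 1.1% NP-40, protease inhibitors. After four washes, bead-bound radioactivity counted by scintillation. Specific binding is Fas minus Fas∆15 binding. % inhibition = 100 − (specific binding with peptide / without peptide × 100).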

A short description of assay [4]: Compound (100 mM) was tested in vitro for inhibitory potency against Fas-associated phosphatase-1 binding from HFAP-10cDNA subcloned into the bluescript vector pSK-II(Stratagene). The essentials: as §1
A short description of assay [5]: Compound (10 mM) was tested in vitro for inhibitory potency against Fas-associated phosphatase-1 binding from HFAP-10cDNA subcloned into the bluescript vector pSK-II(Stratagene). As to conditions: in the assay text read “10 uM” for “10 mM”. The gist of the method:
as §1

Starred links: 1 amine or outer side, 2 acyl side, 3 side chain; linkers in the order of their positions; H or OH if unused. Non-standard residues stand in square brackets, D forms with d. Residues, ends and D or L forms follow the SMILES beside them. *: point of attachment. Sta = CC(C)C[C@H](N)[C@@H](O)CC(=O)O; tBuAla = CC(C)(C)C[C@H](N)C(=O)O; NMeL = CN[C@@H](CC(C)C)C(=O)O; Chg = N[C@H](C(=O)O)C1CCCCC1; Phg = N[C@H](C(=O)O)c1ccccc1; Tle = CC(C)(C)[C@H](N)C(=O)O; NMeS = CN[C@@H](CO)C(=O)O; hSer = N[C@@H](CCO)C(=O)O; Nva = CCC[C@H](N)C(=O)O; Abu = CC[C@H](N)C(=O)O; Aib = CC(C)(N)C(=O)O; CO = O=C([*:1])[*:2]; Bz = O=C(c1ccccc1)*; NHPh = c1ccc(N*)cc1; Bn = c1ccc(C*)cc1

Sequence of Tyrosine-protein phosphatase non-receptor type 13 (Homo sapiens) (Q12923 whole entry, the tested form may be a part): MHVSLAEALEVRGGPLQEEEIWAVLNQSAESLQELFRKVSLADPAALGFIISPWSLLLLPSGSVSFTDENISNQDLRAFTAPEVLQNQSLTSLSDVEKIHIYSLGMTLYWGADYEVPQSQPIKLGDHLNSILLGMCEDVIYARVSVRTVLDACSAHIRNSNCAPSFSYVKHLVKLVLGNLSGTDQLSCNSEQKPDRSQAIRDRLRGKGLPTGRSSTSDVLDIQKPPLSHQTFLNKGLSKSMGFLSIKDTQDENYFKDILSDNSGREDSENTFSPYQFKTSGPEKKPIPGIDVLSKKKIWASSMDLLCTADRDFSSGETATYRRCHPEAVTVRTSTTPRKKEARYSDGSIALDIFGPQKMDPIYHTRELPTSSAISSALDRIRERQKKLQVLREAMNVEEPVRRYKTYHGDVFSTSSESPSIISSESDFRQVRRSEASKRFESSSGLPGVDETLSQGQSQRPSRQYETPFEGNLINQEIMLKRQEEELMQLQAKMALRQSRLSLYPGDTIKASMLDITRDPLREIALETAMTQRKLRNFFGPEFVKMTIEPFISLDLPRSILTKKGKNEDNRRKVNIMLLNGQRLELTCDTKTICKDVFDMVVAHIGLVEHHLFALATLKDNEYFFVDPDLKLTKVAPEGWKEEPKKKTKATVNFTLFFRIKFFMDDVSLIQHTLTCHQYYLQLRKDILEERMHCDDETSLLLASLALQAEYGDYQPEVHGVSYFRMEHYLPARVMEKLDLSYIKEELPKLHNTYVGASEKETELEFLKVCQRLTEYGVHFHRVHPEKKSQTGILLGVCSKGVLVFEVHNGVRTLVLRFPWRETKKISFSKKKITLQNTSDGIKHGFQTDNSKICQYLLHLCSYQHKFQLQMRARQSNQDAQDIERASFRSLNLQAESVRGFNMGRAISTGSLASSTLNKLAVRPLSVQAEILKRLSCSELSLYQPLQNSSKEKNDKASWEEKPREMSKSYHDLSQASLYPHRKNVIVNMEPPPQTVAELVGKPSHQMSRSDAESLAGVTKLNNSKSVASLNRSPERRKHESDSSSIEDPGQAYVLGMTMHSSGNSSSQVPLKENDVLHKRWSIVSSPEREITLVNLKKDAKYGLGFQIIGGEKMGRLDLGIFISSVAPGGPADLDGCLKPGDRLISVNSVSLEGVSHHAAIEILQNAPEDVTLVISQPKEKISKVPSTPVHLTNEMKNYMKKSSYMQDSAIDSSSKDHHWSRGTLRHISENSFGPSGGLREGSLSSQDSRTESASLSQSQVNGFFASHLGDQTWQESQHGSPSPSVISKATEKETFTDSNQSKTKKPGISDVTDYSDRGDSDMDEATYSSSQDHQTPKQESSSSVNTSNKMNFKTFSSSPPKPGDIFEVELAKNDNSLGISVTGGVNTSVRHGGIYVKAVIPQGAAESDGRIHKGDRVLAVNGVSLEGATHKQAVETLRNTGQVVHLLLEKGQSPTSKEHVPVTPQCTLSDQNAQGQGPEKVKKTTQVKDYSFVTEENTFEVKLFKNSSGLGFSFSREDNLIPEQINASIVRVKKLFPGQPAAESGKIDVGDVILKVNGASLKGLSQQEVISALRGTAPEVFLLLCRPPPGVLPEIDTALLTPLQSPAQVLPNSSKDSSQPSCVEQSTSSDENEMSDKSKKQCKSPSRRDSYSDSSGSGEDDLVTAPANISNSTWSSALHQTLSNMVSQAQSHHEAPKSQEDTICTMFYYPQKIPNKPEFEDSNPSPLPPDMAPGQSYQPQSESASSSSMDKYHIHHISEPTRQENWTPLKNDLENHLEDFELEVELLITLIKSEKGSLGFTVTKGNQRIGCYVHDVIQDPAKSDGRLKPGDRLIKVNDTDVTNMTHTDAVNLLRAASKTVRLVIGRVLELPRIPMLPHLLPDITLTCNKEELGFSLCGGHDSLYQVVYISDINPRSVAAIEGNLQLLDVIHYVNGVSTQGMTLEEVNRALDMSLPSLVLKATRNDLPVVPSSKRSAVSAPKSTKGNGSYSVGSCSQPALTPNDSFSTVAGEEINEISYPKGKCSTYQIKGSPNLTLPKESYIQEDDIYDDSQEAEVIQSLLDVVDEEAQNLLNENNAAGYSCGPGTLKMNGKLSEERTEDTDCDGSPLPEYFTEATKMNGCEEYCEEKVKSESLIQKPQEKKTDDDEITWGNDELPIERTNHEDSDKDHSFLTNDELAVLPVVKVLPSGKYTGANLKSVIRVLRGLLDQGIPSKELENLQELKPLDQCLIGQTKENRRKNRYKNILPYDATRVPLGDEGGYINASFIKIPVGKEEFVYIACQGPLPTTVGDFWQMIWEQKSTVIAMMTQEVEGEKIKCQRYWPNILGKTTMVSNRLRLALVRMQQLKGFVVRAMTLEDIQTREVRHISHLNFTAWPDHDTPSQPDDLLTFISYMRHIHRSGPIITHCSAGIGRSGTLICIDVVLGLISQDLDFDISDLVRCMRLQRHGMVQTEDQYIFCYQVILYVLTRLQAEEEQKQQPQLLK

For orientation: inhibition means the drop in the measured response relative to a control, in per cent. Consider `CC(=O)N1C[C@@H](O)C[C@H]1C(=O)N[C@@H](CC(C)C)C(=O)N[C@H](C(=O)O)C(C)C`, for which the inhibition in assay [1] was 9.6%.

Regarding `CC(=O)N1C[C@H](O)C[C@H]1C(=O)N[C@@H](CC(C)C)C(=O)N[C@H](C(=O)O)C(C)C`, the inhibition in assay [1] amounted to 2.4%.

In the case of `CC(=O)N[C@@H](CO)C(=O)NCCC(=O)N[C@H](C(=O)O)C(C)C`, in assay [2], the inhibition was 13.6%.

Turning to `CC(=O)N[C@@H](CO)C(=O)N[C@@H](CC(C)C)C(=O)N[C@@H](C(=O)O)C(C)C`, the inhibition in assay [3] is -6.8%.

Turning to `CC(=O)N[C@@H](CO)C(=O)N[C@@H](CC(C)C)C(=O)N[C@H](C(=O)O)C(C)C`, the inhibition in assay [3] was 101%; in assay [4], 87.6%; in assay [2], 31.1%; in assay [1], 44.3%.

In the case of `CC(=O)N[C@@H](CO)C(=O)N[C@@H](CC(C)C)C(=O)N[C@H](C(=O)Oc1nn[nH]n1)C(C)C`, in assay [3], the inhibition was found to be 14.4%.

For `CC(=O)N[C@@H](CO)C(=O)N[C@@H](CC(C)C)[C@@H](O)C(=O)N[C@H](C(=O)O)C(C)C`, in assay [2], the inhibition came to 4.9%.

Take `CC(=O)N[C@@H](CO)C(=O)N[C@@H](Cc1ccc(Oc2ccc(OC(C)=O)cc2)cc1)C(=O)N[C@H](C(=O)O)C(C)C`: the inhibition in assay [2] was 46.7%.

For `CC(=O)N[C@@H](CO)C(=O)N[C@H](CC(C)C)C(=O)N[C@H](C(=O)O)C(C)C`, in assay [3], the inhibition worked out at 1.2%.

On to `CC(=O)N[C@@H](CO)C(=O)Nc1ccc(C(=O)N[C@H](C(=O)O)C(C)C)cc1`, for which the inhibition in assay [3] worked out at 16.5%.

As for `CC(=O)N[C@@H](CO)C(=O)Nc1cccc(C(=O)N[C@H](C(=O)O)C(C)C)c1`, the inhibition in assay [3] came to 9.5%.

`CC(=O)N[C@H](CO)C(=O)N[C@@H](CC(C)C)C(=O)N[C@H](C(=O)O)C(C)C`: the inhibition in assay [3] was found to be 59.2%.

Regarding `CC(C)C[C@H](NC(=O)[C@H](CO)NC(=O)C1CCCCC1)C(=O)N[C@H](C(=O)O)C(C)C`, in assay [5], the inhibition amounted to 16%.

`CC(C)C[C@H](NC(=O)[C@H](CO)NC(=O)NC1CCCCC1)C(=O)N[C@H](C(=O)O)C(C)C`: in assay [5], the inhibition came to 29.1%.

With `CC(C)C[C@H](NC(=O)[C@H](CO)NC(=O)Nc1ccc(C(=O)[C@@H](N)CCC(=O)O)cc1)C(=O)N[C@H](C(=O)O)C(C)C`, the inhibition in assay [5] is 66.6%.

With `CC(C)C[C@H](NC(=O)[C@H](CO)NC(=O)Nc1cccc(C(=O)[C@@H](N)CCC(=O)O)c1)C(=O)N[C@H](C(=O)O)C(C)C`, the inhibition in assay [5] worked out at 76.8%.

For `CC(C)C[C@H](NC(=O)[C@H](CO)NC(=O)Nc1ccccc1C(=O)[C@@H](N)CCC(=O)O)C(=O)N[C@H](C(=O)O)C(C)C`, the inhibition in assay [5] was found to be 47.8%.

As for `CC[C@@H](C)[C@H](NC(=O)[C@H](CCC(=O)O)NC(C)=O)C(=O)N[C@@H](CCC(N)=O)C(=O)N[C@@H](CO)C(=O)N[C@@H](CC(C)C)C(=O)N[C@H](C(=O)O)C(C)C`, in assay [5], the inhibition was determined as 29.6%.

Turning to `CC(=O)N[C@@H](COC(C)=O)C(=O)N[C@@H](CC(C)C)C(=O)N[C@H](C(=O)O)C(C)C` (Ac-Ser(Ac)-Leu-Val-OH), the inhibition in assay [4] turned out to be 47.9%.

In the case of `CC(=O)N[C@@H](COCc1ccccc1)C(=O)N[C@@H](CC(C)C)C(=O)N[C@H](C(=O)O)C(C)C` (Ac-Ser(Bn)-Leu-Val-OH), the inhibition in assay [4] worked out at 10.4%.

For the molecule `CC(=O)N[C@@H](COC(=O)c1ccccc1)C(=O)N[C@@H](CC(C)C)C(=O)N[C@H](C(=O)O)C(C)C` (Ac-Ser(Bz)-Leu-Val-OH), the inhibition in assay [4] was found to be 36.2%.

Turning to `COC(=O)[C@@H](NC(=O)[C@H](CC(C)C)NC(=O)[C@H](CO)NC(C)=O)C(C)C` (Ac-Ser-Leu-Val-OMe), the inhibition in assay [3] was -0.5%.

Consider `CC[C@H](NC(=O)[C@H](CC(C)C)NC(=O)[C@H](CO)NC(C)=O)C(=O)O` (Ac-Ser-Leu-[Abu]-OH), for which the inhibition in assay [1] turned out to be 18.7%.

For the molecule `CC(=O)N[C@@H](CO)C(=O)N[C@@H](CC(C)C)C(=O)N[C@H](C(=O)O)C1CCCCC1` (Ac-Ser-Leu-[Chg]-OH), in assay [1], the inhibition amounted to 7.7%.

As to `CCC[C@H](NC(=O)[C@H](CC(C)C)NC(=O)[C@H](CO)NC(C)=O)C(=O)O` (Ac-Ser-Leu-[Nva]-OH), the inhibition in assay [1] turned out to be 16.6%.

Consider `CC(=O)N[C@@H](CO)C(=O)N[C@@H](CC(C)C)C(=O)N[C@H](C(=O)O)C(C)(C)C` (Ac-Ser-Leu-[Tle]-OH), for which the inhibition in assay [1] was found to be 7.2%.

In the case of `CC(=O)N[C@@H](CO)C(=O)N[C@@H](CC(C)C)C(=O)N[C@@H](CC(C)(C)C)C(=O)O` (Ac-Ser-Leu-[tBuAla]-OH), the inhibition in assay [1] was 10.1%.

Regarding `CC[C@H](NC(=O)[C@H](CO)NC(C)=O)C(=O)N[C@H](C(=O)O)C(C)C` (Ac-Ser-[Abu]-Val-OH), the inhibition in assay [2] amounted to 21.1%.

Turning to `CC(=O)N[C@@H](CO)C(=O)NC(C)(C)C(=O)N[C@H](C(=O)O)C(C)C` (Ac-Ser-[Aib]-Val-OH), the inhibition in assay [3] is -4%.

Take `CC(=O)N[C@@H](CO)C(=O)N[C@H](C(=O)N[C@H](C(=O)O)C(C)C)C1CCCCC1` (Ac-Ser-[Chg]-Val-OH): the inhibition in assay [2] is 34.7%.

Take `CC(=O)N[C@@H](CO)C(=O)N(C)[C@@H](CC(C)C)C(=O)N[C@H](C(=O)O)C(C)C` (Ac-Ser-[NMeL]-Val-OH): the inhibition in assay [3] came out at 33.4%.

Consider `CCC[C@H](NC(=O)[C@H](CO)NC(C)=O)C(=O)N[C@H](C(=O)O)C(C)C` (Ac-Ser-[Nva]-Val-OH), for which the inhibition in assay [2] was 6%.

On to `CC(=O)N[C@@H](CO)C(=O)N[C@H](C(=O)N[C@H](C(=O)O)C(C)C)c1ccccc1` (Ac-Ser-[Phg]-Val-OH), for which the inhibition in assay [2] was 18.5%.

`CC(=O)N[C@@H](CO)C(=O)N[C@H](C(=O)N[C@H](C(=O)O)C(C)C)C(C)(C)C` (Ac-Ser-[Tle]-Val-OH): the inhibition in assay [2] was determined as 54.6%.

Turning to `CC(=O)N(C)[C@@H](CO)C(=O)N[C@@H](CC(C)C)C(=O)N[C@H](C(=O)O)C(C)C` (Ac-[NMeS]-Leu-Val-OH), in assay [3], the inhibition amounted to 20.6%.

As for `CC(=O)N[C@@H](CC(C)C)[C@@H](O)CC(=O)N[C@@H](CC(C)C)C(=O)N[C@H](C(=O)O)C(C)C` (Ac-[Sta]-Leu-Val-OH), the inhibition in assay [1] worked out at 9.9%.

As to `CC(=O)N[C@@H](CCO)C(=O)N[C@@H](CC(C)C)C(=O)N[C@H](C(=O)O)C(C)C` (Ac-[hSer]-Leu-Val-OH), in assay [1], the inhibition stood at 13.3%.

`CC(C)C[C@H](NC(=O)[C@H](CO)NC(=O)c1ccccc1)C(=O)N[C@H](C(=O)O)C(C)C` (Bz-Ser-Leu-Val-OH): the inhibition in assay [5] came out at 28%.

On to `CC(C)C[C@H](NC(=O)[C@H](CO)NC(=O)Nc1ccccc1)C(=O)N[C@H](C(=O)O)C(C)C` ({NHPh-CO}-Ser-Leu-Val-OH), for which, in assay [5], the inhibition is 51.5%.
